Measured values: publication PMC7132385 (Antiviral Research, 2007)
≈ marks a conversion by molar mass, not a printed value. Read-outs that look alike come from different tables or passages of the source.

B1: cyanovirin-N (protein, UniProt P81180 1-101, looked up)
Cyanovirin-N: LGKFSQTCYNSAIQGSVLTSTCERTNGGYNTSSIDLNSVIENVDGSLKWQPSNFIETCRNTQLAGSSELAAECKTRAQQFVSTKINLDDHIANIDGTLKYE
B2: Urtica dioica agglutinin (protein, UniProt P11218 24-372, looked up)
Lectin/endochitinase 1: QRCGSQGGGGTCPALWCCSIWGWCGDSEPYCGRTCENKCWSGERSDHRCGAAVGNPPCGQDRCCSVHGWCGGGNDYCSGSKCQYRCSSSVRGPRVALSGNSTANSIGNVVVTEPLFDQMFSHRKDCPSQGFYSYHSFLVAAESFPAFGTIGDVATRKREVAAFLAHISQATSGERSDVENPHAWGLCHINTTTVTENDFCTSSDWPCAAGKKYSPRGPIQLTHNFNYGLAGQAIGEDLIQNPDLVEKDPIISFKTALWFWMSQHDNKPSCHDIVLNANSAANRIPNKGVIGNIISRAFGHDDFAVRSSSIGFYKRYCDMLGVSYGHDLKYWFDNTPSSEFQRIQMRVAA

Key:
[1] = system: FIPV Black TN406HP (serotype I); assay: Immunoperoxidase; type: cell-based, feline coronavirus; conditions: read-out: EC50 (50% inhibition of virus infection), FIPV Black TN406HP (serotype I)
Procedure, shortened: (§1)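 FCWF monolayers were given virus (MOI 0.5) that had been preincubated 1 h at 37 °C with test compound, for 1 h after a PBS-DEAE wash, then washed and given compound at the same concentrations. Cells were fixed in 4% formaldehyde for 15 min at 6 h post-infection (16 h for serotype I strain), permeabilised with 70% ethanol, and stained with cat FIP ascitic fluid plus HRP goat anti-cat. EC50 is 50% fewer microscopically counted infected foci than mock-treated cells.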

[2] = Cytotoxicity MTT assay, Ederm cells; type: cell-based, equine; conditions: horse, equine dermis (Ederm) cells
Procedure, shortened: (§2)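 Cells grown in DMEM with 10% FBS and antibiotics were kept with a range of test compound concentrations for 3 days at 37 °C, 5% CO2. MTT was added to 0.5 mg/ml final for 2 h at 37 °C. Medium was removed and cells were lysed in DMSO (10 min, room temperature, rocking). OD was read at 570 nm. CC50 is the concentration lowering viability of 50% of cells, ± S.D.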

[3] = Cytotoxicity MTT assay, LR7 cells; type: cell-based, mouse; conditions: mouse
Procedure, shortened: as §2

MHV-EFLM = assay: Immunoperoxidase; type: cell-based, mouse hepatitis virus; conditions: read-out: EC50 (50% inhibition of virus infection), MHV-EFLM
Procedure, shortened: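 Murine LR7 fibroblasts expressing the MHV receptor were infected at MOI 0.5 with virus preincubated 1 h at 37 °C with test compound. After 1 h the inoculum was removed, cells were washed, and compound was re-added at the same concentrations. At 6 h cells were fixed in 4% formaldehyde and permeabilised with 70% ethanol. Immunoperoxidase staining used rabbit anti-MHV polyclonal plus HRP swine anti-rabbit. EC50 is the concentration lowering light-microscope infected-cell counts by 50% versus mock.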

[4] = system: FIPV-Δ3abcFL (serotype II); assay: Immunoperoxidase; type: cell-based, feline coronavirus; conditions: read-out: EC50 (50% inhibition of virus infection), FIPV-Δ3abcFL (serotype II)
Procedure, shortened: as §1

[5] = system: porcine alveolar macrophages (PAMs); assay: Cytotoxicity by EMA staining, PAMs; type: cell-based; conditions: read-out: CC50 (50% cytotoxicity), PAMs, 24 h, ± S.D.
Equine arteritis virus = assay: Colorimetric MTT antiviral assay, equine arteritis virus; type: cell-based; conditions: read-out: EC50 (50% inhibition of virus infection), Equine arteritis virus
Procedure, shortened: (§3)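 100 TCID50 of virus was preincubated with graded test compound for 1 h at 37 °C, 5% CO2, added to PBS-DEAE-washed cells for 1 h, then removed, and compound was re-added at the same concentrations in DMEM with 5% FBS. MTT (0.5 mg/ml final) was added for 2 h at day 2 (FCoV 79-1683, FIPV 79-1146) or day 3 (others), then DMSO lysis and OD570. EC50 is 50% protection from CPE.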

[6] = Cytotoxicity MTT assay, FCWF cells; type: cell-based, feline; conditions: cat, FCWF cells
Procedure, shortened: as §2

IBV Beaudette = assay: Colorimetric MTT antiviral assay, IBV Beaudette; type: cell-based, infectious bronchitis virus; conditions: read-out: EC50 (50% inhibition of virus infection), IBV Beaudette
Procedure, shortened: as §3

[7] = Maximum solubility of the compound; type: physicochemical
[8] = system: FCoV 79-1683 (serotype II); assay: Immunoperoxidase; type: cell-based, feline coronavirus; conditions: read-out: EC50 (50% inhibition of virus infection), FCoV 79-1683 (serotype II)
Procedure, shortened: as §1

[9] = Cytotoxicity MTT assay, Vero cells; type: cell-based, simian; conditions: monkey (simian), Vero cells
Procedure, shortened: as §2

ST cells = assay: Cytotoxicity MTT assay, ST cells; type: cell-based, porcine; conditions: read-out: CC50 (50% cytotoxicity), ST, 3 days, ± S.D.
Procedure, shortened: as §2

Berne virus torovirus = assay: Colorimetric MTT antiviral assay, Berne virus; type: cell-based, equine torovirus; conditions: read-out: EC50 (50% inhibition of virus infection), Berne virus torovirus
Procedure, shortened: as §3

LR7 cells = assay: Cytotoxicity MTT assay, LR7 cells; type: cell-based, mouse; conditions: read-out: CC50 (50% cytotoxicity), LR7; MTT assay, 3 days; ± S.D.
Procedure, shortened: as §2

FCWF cells = assay: Cytotoxicity MTT assay, FCWF cells; type: cell-based, feline; conditions: read-out: CC50 (50% cytotoxicity), FCWF; MTT assay, 3 days; ± S.D.
Procedure, shortened: as §2

retroviruses = conditions: read-out: EC50 against retroviruses; earlier studies; ref Balzarini et al., 1992; cited from earlier work
[10] = system: FIPV 79-1146 (serotype II); assay: Colorimetric MTT antiviral assay, FIPV 79-1146; type: cell-based, feline coronavirus; conditions: read-out: EC50 (50% inhibition of virus infection), FIPV 79-1146 (serotype II), FCWF cells, 100 TCID50, 2 days, ± S.D.
Procedure, shortened: as §3

[11] = system: FIPV Black TN406HP (serotype I); assay: Colorimetric MTT antiviral assay, FIPV Black TN406HP; type: cell-based, feline coronavirus; conditions: read-out: EC50 (50% inhibition of virus infection), FIPV Black TN406HP (serotype I), FCWF cells, 100 TCID50, 3 days, ± S.D.
Procedure, shortened: as §3

[12] = system: equine dermis (Ederm) cells; assay: Cytotoxicity MTT assay, Ederm cells; type: cell-based; conditions: read-out: CC50 (50% cytotoxicity), Ederm; MTT assay, 3 days; ± S.D.
Procedure, shortened: as §2

TGEV Purdue = assay: Colorimetric MTT antiviral assay, TGEV Purdue; type: cell-based, transmissible gastroenteritis virus; conditions: read-out: EC50 (50% inhibition of virus infection), TGEV Purdue, ST cells, 100 TCID50, 3 days, ± S.D.
Procedure, shortened: as §3

PRRSV Lelystad virus = assay: Immunoperoxidase; type: cell-based, porcine reproductive and respiratory syndrome virus; conditions: IPOX assay; for PRRSV Lelystad virus infection of PAMs reduced to: at 2 μM; for EC50: read-out: EC50 (50% inhibition of virus infection), PRRSV Lelystad virus, PAMs, MOI 1, 10 h post-infection, ± S.D.
Procedure, shortened: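 Primary porcine alveolar macrophages were kept in EMEM with 10% FBS at 37 °C, 5% CO2. Virus at MOI 1 was preincubated 1 h at 37 °C with test compound, then added to cells for 1 h. Cells were washed with FBS-free medium and fixed in −20 °C methanol at 10 h post-infection. Peroxidase was blocked with azide/H2O2. Staining used anti-nucleocapsid MAb P3/27 with HRP anti-mouse. Infected cells were counted by light microscopy against mock-treated cells.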

Vero cells = assay: Cytotoxicity MTT assay, Vero cells; type: cell-based, simian; conditions: read-out: CC50 (50% cytotoxicity), Vero; MTT assay, 3 days; ± S.D.
Procedure, shortened: as §2

[13] = system: FCoV 79-1683 (serotype II); assay: Colorimetric MTT antiviral assay, FCoV 79-1683; type: cell-based, feline coronavirus; conditions: read-out: EC50 (50% inhibition of virus infection), FCoV 79-1683 (serotype II), FCWF cells, 100 TCID50, 2 days, ± S.D.
Procedure, shortened: as §3

[14] = IPOX assay, FCWF cells, MOI 0.5, 16 h post-infection, ± S.D.
[15] = IPOX assay, LR7 cells, MOI 0.5, 6 h post-infection, ± S.D.
[16] = IPOX assay, FCWF cells, MOI 0.5, 6 h post-infection, ± S.D.
[17] = MTT assay, Ederm cells, 100 TCID50, 3 days, ± S.D.
[18] = MTT assay, Vero cells, 100 TCID50, 3 days, ± S.D.

Molecule	CC50 [5] [nM]	CC50 (ST cells) [nM]	CC50 (LR7 cells) [nM]	CC50 (FCWF cells) [nM]	EC50 [10] [nM]	EC50 [11] [nM]	EC50 [1, 14] [nM]	CC50 [12] [nM]	EC50 (MHV-EFLM; [15]) [nM]	EC50 [4, 16] [nM]	EC50 (Equine arteritis virus; [17]) [nM]	EC50 (TGEV Purdue) [nM]	EC50 (IBV Beaudette; [18]) [nM]	PRRSV Lelystad virus infection of PAMs reduced to (PRRSV Lelystad virus) [%]	EC50 (PRRSV Lelystad virus) [nM]	EC50 [8, 16] [nM]	CC50 (Vero cells) [nM]	EC50 (Berne virus torovirus; [17]) [nM]	EC50 [13] [nM]	further results
CN[C@@H]1[C@H](O[C@@H]2OC[C@@H](O)[C@H](O)[C@H]2O)[C@@H](O)[C@H](O[C@H]2c3cc(C)c(C(=O)N[C@H](C)C(=O)O)c(O)c3-c3c(cc4c(c3O)C(=O)c3cc(OC)cc(O)c3C4=O)[C@@H]2O)O[C@@H]1C [PRM-A, pradimicin-A, reference compound]	18100 ± 6400	121000 ± 27600																		EC50 ([1]; Alphacoronavirus 1, 16 h): 7800 ± 2000 nM; CC50 at 3 days [2]: > 120000 nM; CC50 at 3 days [3]: > 120000 nM; EC50 (MHV-EFLM; Murine coronavirus, LR7, 6 h): 10700 ± 5800 nM; EC50 ([4]; Alphacoronavirus 1, 6 h): > 120000 nM; EC50 (Equine arteritis virus; Equine arteritis virus, 72 h): > 120000 nM; CC50 at 3 days [6]: > 120000 nM; EC50 (IBV Beaudette; Avian coronavirus, Vero, 72 h): 2900 ± 2000 nM; solubility [7]: 120 µM (≈ 101 µg/mL); EC50 ([8]; Alphacoronavirus 1, 6 h): > 120000 nM; CC50 at 3 days [9]: 120000 ± 32400 nM; EC50 (Berne virus torovirus; Equine torovirus, 72 h): 31000 ± 24000 nM
Cymbidium sp. agglutinin [CA]			> 4000	3300 ± 800	290 ± 110	130 ± 2														EC50 (retroviruses): 3 nM
Galanthus nivalis agglutinin [GNA]	> 2000	> 2000	> 2000	> 2000	130 ± 2	8 ± 5	12 ± 6	> 2000	40 ± 20	70 ± 40	180 ± 70	4 ± 0.8	0.2 ± 0.2	40	> 2000	200 ± 60	> 2000	120 ± 90	430 ± 300	
Hippeastrum hybrid agglutinin [HHA]	> 2000	> 2000	> 2000	> 2000	100 ± 2	7 ± 3	4 ± 2	1900 ± 300	70 ± 20	30 ± 20	130 ± 40		0.2 ± 0.2	40	> 2000	60 ± 20	> 2000	70 ± 70	110 ± 30	
B1			> 2000	1400 ± 500																
B2	> 12000	6100 ± 1000	9900 ± 4800	2200 ± 300	240 ± 140	23 ± 12	20 ± 10	9500 ± 3100	530 ± 20	140 ± 50	390 ± 10	80 ± 70	50 ± 50		4800 ± 3200	170 ± 100	3400 ± 1300	250 ± 200	110 ± 30	
